ASAP1 GAP inh: ASAP1 ArfGAP inhibition; inhibition, % at 16.5 µM; ASAP1-stimulated ARF1 GTP hydrolysis, GDP FP detection; Q9ULH1; 360,000 compounds, 0.19% hits; in the data active = inhibition above about 25%;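 note: 0% = vehicle with enzyme and substrate and 100% = no enzyme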
Rin1-Abl PPI inh: inhibitors of human Rin1-Abl protein interaction; TR-FRET Rin1/Abl binding, biochemical; inhibition, % at 7.35 µM; P00519+Q13671; 360,000 compounds, 0.4% hits; AID 588664; in the data active = inhibition above about 5%, passing the limit was not always enough
ARFGAP1 inh: rat ARFGAP1 inhibition; Arfgap1-stimulated ARF1 GTP hydrolysis, GDP FP detection; inhibition, % at 16.5 µM; 360,000 compounds, 0.26% hits;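 active = inhibition above a per-plate limit, mean inhibition of low control wells plus 3 SD, cut at about 25% in these data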;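 note: 0% = DMSO wells with enzyme and 100% = wells lacking Arfgap1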
Target sequence (Q62848 1-136 limits assumed): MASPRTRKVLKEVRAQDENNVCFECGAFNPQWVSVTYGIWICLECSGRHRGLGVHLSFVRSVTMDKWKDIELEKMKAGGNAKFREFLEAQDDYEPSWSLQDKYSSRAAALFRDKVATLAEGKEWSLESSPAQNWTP
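Assay system: purified rat His6-Arfgap1 residues 1-136 (GAP domain); Reagent: human Δ17 ARF1 bound to GTP; Dosing: 16.5 µM single point, 1.26% DMSO; Times: GTP hydrolysis reaction 2 h at 25 °C; Signal: FP, GDP Alexa 633 tracer displaced from anti-GDP antibody, 620/688 nm; Measure: % inhibition from polarization.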
GalR3 antagonist: antagonists of human GalR3 | AID 651719 | O60755 | 360,000 compounds, 0.44% hits | HEK293 GalR3-CNG cAMP membrane potential fluorescence; galR3 body fused to GalR1 C-terminus | inhibition, % at 3 µM;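 active = inhibition above the screen-wide average plus 3 SD, cut at about 13% in these data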;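 note: forskolin and galanin both at EC90 stimulate the cells; cAMP rise reported by CNG channel membrane potential dye signal; 0% = forskolin plus galanin with DMSO and 100% = forskolin alone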
Target sequence (O60755 1-299 limits assumed): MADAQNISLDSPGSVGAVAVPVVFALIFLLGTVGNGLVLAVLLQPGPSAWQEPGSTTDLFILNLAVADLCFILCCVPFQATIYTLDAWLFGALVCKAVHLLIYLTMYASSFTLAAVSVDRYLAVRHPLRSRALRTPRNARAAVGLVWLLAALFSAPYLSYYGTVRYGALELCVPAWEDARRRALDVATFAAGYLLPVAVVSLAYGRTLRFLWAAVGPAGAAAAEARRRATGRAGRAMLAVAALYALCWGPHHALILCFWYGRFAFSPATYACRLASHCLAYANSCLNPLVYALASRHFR
ARFGAP1 inh conf: rat ARFGAP1 inhibition, confirmed | shares compounds with ARFGAP1 inh | ARFGAP1-stimulated ARF1 GTP hydrolysis, GDP tracer FP | inhibition, % at 16.5 µM | 890 compounds, 30% hits;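 active = average inhibition over triplicates above the hit cutoff set in the earlier primary screen, cut at about 25% in these data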;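 note: 0% = Arfgap1 plus ARF1-GTP with DMSO and 100% = wells lacking Arfgap1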
Numbers without * were called inactive; / = no result given. Rows were chosen to be rich in hits. Some 1.2% of all compounds tested hit in one or more screens of this group.

SMILES	ASAP1 GAP inh	Rin1-Abl PPI inh	ARFGAP1 inh	GalR3 antagonist	ARFGAP1 inh conf
O=C(OCCN1C(=O)c2cccc3c(N4CCOCC4)ccc(c23)C1=O)c1ccc(Cl)cc1Cl	2.8	-5.9	8.9	0.2	/
O=C(CCSc1nnc(-c2ccncc2)o1)Nc1ccccc1Cl	-2.2	-1.9	29.1*	2.7	-7.4
CCc1ccc(N(C(=O)c2snc(C(N)=O)c2N)C(C(=O)NC2CCCC2)c2ccncc2)cc1 (stereo not given)	1.4	2.6	12.3	-7.0	/
Brc1ccc2nc(-c3ccc(CN4CCC5(CC4)CNc4ccccc45)cc3)c(-c3ccccc3)nc2c1	4.8	/	25.6*	-6.7	7.4
COc1ccc(-c2ccc3c(n2)CCCN3S(=O)(=O)c2cccs2)cc1	1.9	/	-3.8	-4.3	/
O=C(N[C@H](Cc1ccccc1)C(=O)N1CCN(CC(=O)N2CCCC2)CC1)[C@H]1O[C@@H](n2ccc(=O)[nH]c2=O)[C@H](O)[C@@H]1O	-1.5	/	2.0	-2.8	/
COc1ccc(-n2c(=O)c3c4c(sc3n(CC(=O)Nc3cc(C)[nH]n3)c2=O)CCCC4)c(OC)c1	10.1	-0.5	33.3*	-7.5	32.6*
Cc1ccc(C2(C)NC(=O)N(CC(=O)NC(=O)NC(C)C)C2=O)cc1 (stereo not given)	-12.4	0.3	29.8*	-5.9	-5.8
Cc1cc(C)c(CN2CCN(C(=O)Cn3cc(C)c(=O)[nH]c3=O)CC2)c(C)c1	8.7	/	1.8	-8.2	/
O=C(NCc1ccccc1)[C@@H]1CCCN1C(=O)[C@H]1CCCN1C(=O)c1ccc(F)c(F)c1	-7.2	/	12.0	-1.5	/
C=CCn1c(C)nnc1SCC(=O)Nc1ccccc1C(=O)NC1CC1	3.9	1.2	24.7*	1.4	-2.8
COc1ccccc1C(=O)c1nc2ccccc2n1C	-8.6	2.9	25.0*	-11.1	-5.9
O=C(Cn1nnc(N2CCCCC2)n1)NN=Cc1ccccc1O	11.1	/	-0.3	-6.0	/
CC(=O)Nc1cccc(-c2cc(NC(C)=O)c3ncc(-c4cccc(C(C)=O)c4)n3c2)c1	6.4	0.3	7.8	-4.5	/
CCCCCCCNC(=O)C1(CC2CC(c3cccc(Br)c3)=NO2)CCN(C(=O)OC(C)(C)C)CC1 (stereo not given)	5.5	3.3	35.7*	2.8	1.0
Cn1c(=O)cc(SCC(=O)NCCCN2CCN(c3ccc(F)cc3)CC2)c2ccccc21	0.7	-15.4	37.6*	-2.6	7.8
COC(=O)c1cc2c(c3c4cc(OC)ccc4n(C(=O)c4ccccc4)c13)C(=O)N(Cc1ccco1)C2	6.0	/	0.9	-4.7	/
Cc1cccc2nc(-c3cccc(NC(=O)c4ccc(Cl)cc4)c3)cn12	15.3	-3.3	57.7*	-0.6	24.4
Cc1cc(C)c(S(=O)(=O)c2ccc(F)cc2C)c(Cl)n1	8.6	-0.5	30.4*	-5.5	1.2
CNC(=O)NC(=O)COC(=O)CCCSc1nc2ccccc2s1	0.3	0.2	-9.3	-3.8	/
CC[C@H](CO)Oc1cc(NCc2cccc(N)c2)c2ncn(C(C)C)c2c1	3.2	/	27.4*	-3.8	2.7
CCC(=O)N1CCN=C1SCc1ccccc1Cl	3.2	1.0	28.6*	1.2	3.2
O=C(N[C@H]1CC[C@H](CCNC(=O)C2CC2)O[C@@H]1CO)c1ccccn1	11.6	/	7.0	-7.7	/
CCOc1ccc(CNC(=O)c2ccc3nc(N4CCOCC4)sc3c2)cc1	9.6	4.4	6.9	4.2	/
COc1cccc(CN(C)[C@H]2C[C@H]3c4[nH]c5ccccc5c4CCN3C[C@H]2[C@H](C)O)c1OC	-5.8	/	9.8	-2.6	/
SMILES	ASAP1 GAP inh	Rin1-Abl PPI inh	ARFGAP1 inh	GalR3 antagonist	ARFGAP1 inh conf
CC(=O)Nc1ccc(NC(=S)NC(=O)/C=C/c2ccc(Cl)cc2)cc1	-8.8	-1.1	0.5	-6.0	/
Cc1ccc(S(=O)(=O)Nc2ccc(NC(=O)Nc3cccc(C(F)(F)F)c3)cc2)cc1	21.8	-3.8	29.7*	-5.5	29.5*
O=C(NCc1ccncc1)Nc1ccc(Cc2ccc(NC(=O)NCc3ccncc3)cc2)cc1	-1.8	3.1	27.1*	-1.3	56.5*
Cc1sc(NC(=O)CSc2nnc(COc3ccccc3)n2C)c(C#N)c1C	5.0	3.2	24.6*	-6.7	10.8
CCOC(=O)C1(CCOc2ccccc2)CCN(Cc2ccc(OC)c(O)c2)CC1	-8.4	0.2	-6.3	3.7	/
COC(=O)C1=C(C)N(Cc2ccc(C(F)(F)F)cc2)C(=NCc2ccc3c(c2)OCO3)NC1c1ccccc1C(F)(F)F (stereo not given)	-1.6	/	10.3	-8.0	/

Screening results as filed in PubChem BioAssay.
